For 16 compounds, K obs, Kina and Ki results are on record in ChEMBL document CHEMBL1149331, “Design, synthesis, and structure-activity relationships of haloenol lactones: site-directed and isozyme-selective glutathione S-transferase inhibitors” (J Med Chem, 2004).

In general, pKi refers to the Ki on a negative log10 scale, so that one unit is a factor of ten. A lower pKi goes with a large Ki.

pKi: −log10 of the molar value. Calls of active or inactive are those of the source. No cut-off for these calls is given here.

Assay [1] concerns the target T1, Glutathione S-transferase P (Homo sapiens, UniProt P09211). In words: Inactivation of recombinant human Glutathione S-transferase P. The method in brief: (§1)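 Recombinant human GSTP1-1 (E. coli-expressed, glutathione-agarose purified), 0.1 mg/mL, preincubated with haloenol lactone (0.17 mM, added in ethanol; vehicle control) in phosphate buffer pH 7.4 at 30 °C. Aliquots taken at 0, 2, 5, 12 min. Residual activity read by Habig assay: 1.0 mM GSH + 1.0 mM CDNB, 0.1 M phosphate pH 6.5, A340, corrected for nonenzymatic rate; kobs from time course.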
Target sequence in this assay (P09211 2-210 limits assumed): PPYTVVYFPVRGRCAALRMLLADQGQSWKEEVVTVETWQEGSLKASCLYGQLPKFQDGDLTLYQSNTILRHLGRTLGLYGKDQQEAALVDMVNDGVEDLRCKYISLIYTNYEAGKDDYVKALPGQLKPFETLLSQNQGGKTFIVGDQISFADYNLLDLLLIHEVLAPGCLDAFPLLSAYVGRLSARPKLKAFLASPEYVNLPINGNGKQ

For assay [2], the target named is T1, Glutathione S-transferase P. In words: (§2) Inhibitory activity for human glutathione S-transferase-pi isozyme was determined. In short, it runs like this: as §1
Target sequence in this assay (P09211 2-210 limits assumed): as above
Assay [3] shares this target. Described as §2. In short, it runs like this: as §1
The source holds these as a separate data set.
Target sequence in this assay (P09211 whole entry): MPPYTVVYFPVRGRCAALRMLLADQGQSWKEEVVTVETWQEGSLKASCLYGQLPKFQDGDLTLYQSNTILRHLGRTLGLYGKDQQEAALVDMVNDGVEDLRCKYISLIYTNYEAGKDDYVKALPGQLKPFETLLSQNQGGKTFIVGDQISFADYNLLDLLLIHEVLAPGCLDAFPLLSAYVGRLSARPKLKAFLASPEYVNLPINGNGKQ

Assay [4] shares this target. In words: (§3) Inhibitory activity for human Glutathione S-transferase P was determined. In short, it runs like this:
as §1
Target sequence in this assay (P09211 2-210 limits assumed): as the sequence (P09211 2-210 limits assumed) above

Assay [5] has the same target. The assay is described as §3. In short, it runs like this: as §1
Target sequence in this assay (P09211 whole entry): as the sequence (P09211 whole entry) above
The source holds these as a separate data set.

Consider `O=C1O/C(=C/Br)CC1CCCCc1ccccc1` (stereo not given), for which the K obs in assay [1] stood at 0.0366. `O=C1O/C(=C/Br)CC1c1ccccc1` (stereo not given) had a Kina in assay [2] of 0.097 min⁻¹. Moreover, the K obs in assay [1] came to 0.15. In addition, the pKi in assay [3] is 3.91. As for `CCCCCCCCCC1C/C(=C\Br)OC1=O` (stereo not given), in assay [1], the K obs amounted to 0.0359. As to `CCCCCCC1C/C(=C\Br)OC1=O` (stereo not given), the K obs in assay [1] came to 0.0847. On the same count and under the same terms, with `O=C1O/C(=C/Br)CC1CC1CCCCC1` (stereo not given) the figure was 0.0438; with `O=C1O/C(=C/Br)CC1Cc1ccccc1` (stereo not given), 0.101; with `O=C1O/C(=C/Br)CC1CCCc1ccccc1` (stereo not given), 0.0439. For the compound `CCCCCCCCC1C/C(=C\Br)OC1=O` (stereo not given), in assay [1], the K obs worked out at 0.0382.

For `O=C1O/C(=C/Br)CC1C/C=C/c1ccccc1` (stereo not given), the K obs in assay [1] was determined as 0.0604. Also, the Kina in assay [4] was found to be 0.025 min⁻¹. Further, the pKi in assay [5] was 5.21. As to `O=C1O/C(=C/Br)CC1CCc1ccccc1` (stereo not given), in assay [1], the K obs was determined as 0.0632.

`O=C1O/C(=C/Br)CC1C/C=C/c1ccc(C(F)(F)F)cc1` (stereo not given): the K obs in assay [1] is 0.0364. Take `O=C1O/C(=C/Br)CC1Cc1ccc2ccccc2c1` (stereo not given): the K obs in assay [1] was found to be 0.0499. The same measure, in the same setting: with `COc1ccc(/C=C/CC2C/C(=C\Br)OC2=O)cc1` (stereo not given) the entry was “inactive”; with `O=C1O/C(=C/I)CC1C/C=C/c1ccccc1` (stereo not given), 0.0421. `C/C(Br)=C1/CC(C/C=C/c2ccccc2)C(=O)O1` (stereo not given): the K obs in assay [1] came to 0.0322. On to `CCCCCCCC1C/C(=C\Br)OC1=O` (stereo not given), for which the K obs in assay [1] was found to be 0.0608.
